Measured values reported in publication PMC3723589 (Channels, 2010).
Values joined by “and” are separate entries in the source; they are usually repeats but may differ in a detail not shown here. Equal values may be shown once. “Also recorded” adds a separate entry of the source. Read-outs that look alike come from different tables or passages of the source.

Legend:
[1] = test system: MC13 (Slo1(1-181):Slo3(171-1121)); test: Block of MC13; format: cell-based, mouse; conditions: at 0 mV
[2] = target: T1, MC13 (Slo1(1-181):Slo3(171-1121)) (Mus musculus, UniProt O54982); test: Block of MC13; format: cell-based; conditions: for effect of extracellular 4-AP on MC13/Slo3 currents: 4-AP up to 100 mM at pH 7.0, pipette pH 8.5
mouse Slo1 K+ channels [3] = target: T2, mouse Slo1 K+ channels (Mus musculus, UniProt Q08460); test: Block of Slo1 currents, blocker applied cytosolically to inside-out patches; format: cell-based; conditions: for zδ / zc / zo / zo (zδ) / Kd: 300 μM Ca2+; for zc / zo / zo (zδ) / Kd: pH 8.5
murine sperm = conditions: cited from earlier work
mouse Slo1 K+ channels [4] = target: T2, mouse Slo1 K+ channels; test: Block of Slo1 currents, blocker applied extracellularly to outside-out patches; format: cell-based
mouse Slo3 K+ channels [5] = target: T3, mouse Slo3 K+ channels (Mus musculus, UniProt O54982); format: cell-based
T3 sequence (O54982 1-1121): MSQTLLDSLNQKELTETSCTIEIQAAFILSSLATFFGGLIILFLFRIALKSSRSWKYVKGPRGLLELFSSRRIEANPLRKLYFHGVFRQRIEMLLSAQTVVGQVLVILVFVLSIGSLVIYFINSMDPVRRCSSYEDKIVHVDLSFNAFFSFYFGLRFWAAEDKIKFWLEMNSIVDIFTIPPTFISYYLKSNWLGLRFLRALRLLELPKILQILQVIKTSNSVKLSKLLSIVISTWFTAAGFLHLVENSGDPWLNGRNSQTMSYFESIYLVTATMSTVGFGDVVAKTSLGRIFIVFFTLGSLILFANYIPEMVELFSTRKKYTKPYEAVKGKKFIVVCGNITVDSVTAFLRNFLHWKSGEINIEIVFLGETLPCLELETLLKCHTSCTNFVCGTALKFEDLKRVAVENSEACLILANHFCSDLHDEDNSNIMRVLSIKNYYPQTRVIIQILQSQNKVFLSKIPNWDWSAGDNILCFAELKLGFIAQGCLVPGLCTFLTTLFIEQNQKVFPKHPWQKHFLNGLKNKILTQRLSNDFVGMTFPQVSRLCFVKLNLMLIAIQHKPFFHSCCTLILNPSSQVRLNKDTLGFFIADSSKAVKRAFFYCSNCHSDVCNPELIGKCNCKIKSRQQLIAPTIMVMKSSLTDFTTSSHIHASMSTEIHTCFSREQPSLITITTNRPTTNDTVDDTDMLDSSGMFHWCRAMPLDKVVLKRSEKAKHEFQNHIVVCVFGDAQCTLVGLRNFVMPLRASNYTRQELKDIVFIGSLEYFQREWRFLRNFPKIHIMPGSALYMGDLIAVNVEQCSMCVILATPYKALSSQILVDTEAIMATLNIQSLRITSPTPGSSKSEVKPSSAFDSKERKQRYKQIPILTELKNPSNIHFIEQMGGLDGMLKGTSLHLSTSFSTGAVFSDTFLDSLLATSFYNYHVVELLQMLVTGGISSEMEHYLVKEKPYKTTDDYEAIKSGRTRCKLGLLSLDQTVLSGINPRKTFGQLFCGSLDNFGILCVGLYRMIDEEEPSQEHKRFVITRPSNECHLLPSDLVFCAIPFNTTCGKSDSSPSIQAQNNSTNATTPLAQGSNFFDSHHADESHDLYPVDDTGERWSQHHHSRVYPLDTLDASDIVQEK

[6] = target: T1, MC13 (Slo1(1-181):Slo3(171-1121)); format: cell-based; conditions: pH 8.5
[7] = pK and percent protonation of tertiary amines; format: physicochemical; conditions: calculated from pK 9.2
human sperm = conditions: cited from earlier work
BK single channels [8] = conditions: symmetrical K+ solutions, cited from earlier work
Slo1-Y294V = Slo1-Y294V (Mus musculus, UniProt Q08460, Y359V); test: Block of Slo1-Y294V currents by extracellular CTX or TEA; format: cell-based; conditions: TEA up to 10 mM
How it was run: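 Excised outside-out patches at room temperature (~22–25°C), with blocker applied to the extracellular face by a multi-barrel local perfusion system, one barrel flowing at a time. The extracellular solution was (mM) 140 K-methanesulfonate, 20 KOH, 10 HEPES, 2 MgCl2, pH 7.0. The pipette (cytosolic) solution was 140 K-methanesulfonate, 20 KOH, 10 HEPES, with 10 μM Ca2+ for CTX tests.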

BK single channels [9] = conditions: symmetrical K+ solutions, cited from earlier work; remark: listed apart in the source
Slo1/BK-type channels = conditions: read-out: extracellular TEA concentration for blockade (half block); cited from earlier work
sperm = conditions: TEA at 2.5–10 mM; cited from earlier work
mouse Slo3 K+ channels [10] = target: T4, mouse Slo3 K+ channels (Mus musculus, UniProt O54982); test: Block of Slo3 currents by extracellular blockers; format: cell-based
T4 sequence (O54982 171-1121 limits assumed): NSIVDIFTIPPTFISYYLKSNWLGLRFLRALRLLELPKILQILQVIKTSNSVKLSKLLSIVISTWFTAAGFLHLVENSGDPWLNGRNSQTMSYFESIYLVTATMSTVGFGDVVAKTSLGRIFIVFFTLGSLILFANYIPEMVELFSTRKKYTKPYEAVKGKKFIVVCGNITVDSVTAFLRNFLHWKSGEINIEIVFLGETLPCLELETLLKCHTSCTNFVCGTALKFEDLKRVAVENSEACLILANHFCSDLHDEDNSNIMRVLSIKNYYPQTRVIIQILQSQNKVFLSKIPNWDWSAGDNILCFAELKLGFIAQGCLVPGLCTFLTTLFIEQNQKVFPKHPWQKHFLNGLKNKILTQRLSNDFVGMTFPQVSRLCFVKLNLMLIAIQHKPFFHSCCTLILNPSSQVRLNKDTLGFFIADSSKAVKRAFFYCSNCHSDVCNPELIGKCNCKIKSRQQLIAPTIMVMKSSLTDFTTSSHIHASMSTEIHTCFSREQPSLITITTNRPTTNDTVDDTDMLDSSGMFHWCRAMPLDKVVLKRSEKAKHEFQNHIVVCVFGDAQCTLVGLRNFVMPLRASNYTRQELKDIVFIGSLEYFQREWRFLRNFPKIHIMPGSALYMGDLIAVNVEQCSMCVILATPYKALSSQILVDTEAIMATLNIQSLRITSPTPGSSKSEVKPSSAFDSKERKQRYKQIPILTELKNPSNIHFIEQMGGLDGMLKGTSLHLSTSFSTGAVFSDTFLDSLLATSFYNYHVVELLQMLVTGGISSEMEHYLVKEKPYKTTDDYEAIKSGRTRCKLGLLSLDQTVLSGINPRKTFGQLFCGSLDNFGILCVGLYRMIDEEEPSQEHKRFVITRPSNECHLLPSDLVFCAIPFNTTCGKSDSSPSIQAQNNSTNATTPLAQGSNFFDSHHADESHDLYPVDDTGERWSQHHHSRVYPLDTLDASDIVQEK

[11] = cytosolic 4-AP, fit OB-CB (2') 4 params
[12] = cytosolic 4-AP, fit OB-CB (2a) 2 params
[13] = read-out: Kb, block by cytosolic TEA
[14] = cytosolic TEA, fit OB-CB (2') 4 params
[15] = cytosolic TEA, fit OB-CB (2a) 2 params
[16] = cytosolic TEA, 0 Ca2+, fit OB-CB (2a) 2 params

T1 sequence (Q08460 66-246 partner, one chain of several): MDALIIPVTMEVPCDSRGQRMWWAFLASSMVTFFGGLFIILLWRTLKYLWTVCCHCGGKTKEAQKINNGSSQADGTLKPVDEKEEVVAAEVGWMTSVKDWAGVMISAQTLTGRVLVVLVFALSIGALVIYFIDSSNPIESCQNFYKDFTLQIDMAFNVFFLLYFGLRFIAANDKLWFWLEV
T2 sequence (Q08460 66-1209 limits assumed): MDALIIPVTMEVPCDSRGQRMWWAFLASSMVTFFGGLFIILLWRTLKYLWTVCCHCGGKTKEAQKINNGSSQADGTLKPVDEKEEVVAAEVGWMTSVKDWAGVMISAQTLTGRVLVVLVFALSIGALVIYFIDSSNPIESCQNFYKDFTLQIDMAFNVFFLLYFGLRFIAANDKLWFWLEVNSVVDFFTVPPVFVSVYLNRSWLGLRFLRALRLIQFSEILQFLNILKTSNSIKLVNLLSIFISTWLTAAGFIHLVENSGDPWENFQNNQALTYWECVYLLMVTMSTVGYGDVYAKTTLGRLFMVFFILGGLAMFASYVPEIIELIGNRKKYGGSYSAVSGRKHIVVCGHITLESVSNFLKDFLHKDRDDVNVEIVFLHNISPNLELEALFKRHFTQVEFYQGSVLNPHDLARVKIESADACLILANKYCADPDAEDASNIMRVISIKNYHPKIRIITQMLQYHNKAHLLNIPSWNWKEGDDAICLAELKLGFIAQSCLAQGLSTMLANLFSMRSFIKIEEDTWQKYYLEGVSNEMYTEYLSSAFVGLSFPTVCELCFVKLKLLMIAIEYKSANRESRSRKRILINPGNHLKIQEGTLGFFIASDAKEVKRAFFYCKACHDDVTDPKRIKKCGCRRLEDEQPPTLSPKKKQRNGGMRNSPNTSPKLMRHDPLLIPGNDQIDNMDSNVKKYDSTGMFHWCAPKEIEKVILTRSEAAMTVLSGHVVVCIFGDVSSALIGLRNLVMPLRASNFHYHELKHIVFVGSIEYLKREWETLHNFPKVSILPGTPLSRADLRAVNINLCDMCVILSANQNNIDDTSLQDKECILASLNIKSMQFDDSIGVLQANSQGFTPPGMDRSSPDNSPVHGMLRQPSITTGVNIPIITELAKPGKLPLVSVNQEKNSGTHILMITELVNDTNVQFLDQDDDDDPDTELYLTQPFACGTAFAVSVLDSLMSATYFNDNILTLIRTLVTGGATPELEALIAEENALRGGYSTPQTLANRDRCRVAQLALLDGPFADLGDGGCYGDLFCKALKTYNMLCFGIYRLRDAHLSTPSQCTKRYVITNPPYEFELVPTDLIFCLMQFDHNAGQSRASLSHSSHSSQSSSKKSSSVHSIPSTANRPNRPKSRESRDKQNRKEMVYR
Slo1-Y294V, sequence (Q08460 66-1209 Y359V limits assumed): as the sequence (Q08460 66-1209 limits assumed) above, with Y294V counted along it

## Nc1ccncc1 [4-AP, 4-aminopyridine]
[1]
  difference in affinity of Slo1 and Slo3 channels for extracellular 4-AP: at least 20 fold
[2]
  effect of extracellular 4-AP on MC13/Slo3 currents: relatively insensitive; also recorded: little effect; also recorded: essentially no blocking effect
[2]; listed as 4-APo
  effect of extracellular 4-AP on MC13/Slo3 currents: without effect
Mouse Slo1 K+ channels [3]; cytosolic 4-AP at pH 7.0, Scheme 1a (Fig. 7C)
  zδ: 0.17 ± 0.01 e and 0.18 ± 0.02 e
Mouse Slo1 K+ channels [3]; cytosolic 4-AP at pH 8.5, Scheme 1a (Fig. 7D)
  zδ: 0.05 ± 0.06 e
Mouse Slo1 K+ channels [3]; cytosolic 4-AP at pH 8.5, state-independent Scheme 2a (Fig. 7D)
  zδ: 0.11 ± 0.03 e
Mouse Slo1 K+ channels [3]; [11]
  zc: 0.33 ± 0.32 e
  zo: 0.12 ± 0.03 e
Mouse Slo1 K+ channels [3]; [12]
  zc: 0.10 ± 0.02 e
Mouse Slo1 K+ channels [3]; cytosolic 4-AP, state-independent OB-CB (2a) 2 params
  zo (zδ): 0.10 ± 0.02e e
Mouse Slo1 K+ channels [3]; cytosolic 4-AP, pH 7.0 and 8.5 fit simultaneously with two-site Scheme 3
  z(p): 0.19 ± 0.02 e
Murine sperm
  concentration disrupting volume regulation: 1 to 4 mM
Mouse Slo1 K+ channels [4]; extracellular 4-AP, 300 μM Ca2+, pH 8.5, fit OB-CB (2a) 2 params
  zo: 0.48 ± 0.04 e
Mouse Slo3 K+ channels [5]; cytosolic 4-AP, pH 8.5, fit OB-CB (2a) 2 params
  zo: 0.16 ± 0.01 e
Mouse Slo3 K+ channels [5]; open channel block
  Slo3 more sensitive than Slo1 to cytosolic 4-AP: 10–15 fold
[6]; cytosolic 4-AP, fit OB-CB (2') 4 params (zo fixed 0)
  zc: 0.26 + 1.05 e
[6]; [12]
  zo: 0.17 ± 0.02 e
[6]; cytosolic 4-AP, open channel block OB (1a) 2 params
  zo (zδ): 0.02 ± 0.03 e
[7]; 4-AP at pH 7.0
  percent protonated: 99.4%
[7]; 4-AP at pH 8.5
  percent protonated: 83.4%
Human sperm
  concentration disrupting volume regulation: 1 to 4 mM

## CC[N+](CC)(CC)CC [TEA, tetraethylammonium]
BK single channels [8]; [13]
  Kb: 34700 µM
BK single channels [8]
  zδ: 0.27 e
Slo1-Y294V
  effect of extracellular TEA on Slo1-Y294V: lack of effect
[2]; TEA up to 10 mM
  effect of extracellular TEA on MC13: only minor effects; also recorded: minimal effect
Mouse Slo1 K+ channels [3]; [14]
  zc: 0.57 ± 0.32 e
  zo: 0.16 ± 0.20 e
Mouse Slo1 K+ channels [3]; [15]
  zc: 0.22 ± 0.02 e
  zo: 0.22 ± 0.02 e
Mouse Slo1 K+ channels [3]; cytosolic TEA, open channel block OB (1a) 2 params
  zo (zδ): 0.15 ± 0.02 e
Mouse Slo1 K+ channels [3]; read-out: Kbc, cytosolic TEA, fit OB-CB (2') 4 params
  Kd: 61400 ± 34800 µM
Mouse Slo1 K+ channels [3]; read-out: Kbc, cytosolic TEA, fit OB-CB (2a) 2 params
  Kd: 73500 ± 4500 µM
Mouse Slo1 K+ channels [3]; read-out: Kbo, cytosolic TEA, fit OB-CB (2') 4 params
  Kd: 78600 ± 22600 µM
Mouse Slo1 K+ channels [3]; read-out: Kbo, cytosolic TEA, fit OB-CB (2a) 2 params
  Kd: 73500 ± 4500 µM
BK single channels [9]; [13]
  Kb: 60000 µM
BK single channels [9]
  zδ: 0.26 e
Slo1/BK-type channels
  IC50: 200 to 300 µM
Mouse Slo1 K+ channels [4]; 250 μM extracellular TEA, at 0 mV
  block of Slo1 current: about 50%
Mouse Slo1 K+ channels [4]; extracellular TEA, 300 μM Ca2+, pH 8.5, fit OB-CB (2') 4 params (zc fixed 0)
  zo: 0.23 ± 0.04 e
Mouse Slo1 K+ channels [4]; extracellular TEA, 300 μM Ca2+, pH 8.5, fit OB-CB (2a) 2 params
  zc (voltage-dependence of closed state block): 0.23 ± 0.02 e
Mouse Slo1 K+ channels [4]; extracellular TEA, pipette 300 μM Ca2+, pH 8.5, fit OB (1a) 2 params
  zo (voltage-dependence of open state block): 0.34 ± 0.02 e
Mouse Slo1 K+ channels [4]; read-out: Kbc (affinity of blocker to closed state), extracellular TEA, 300 μM Ca2+, pH 8.5, fit OB-CB (2a) 2 params
  Kd: 174 ± 8 µM
Mouse Slo1 K+ channels [4]; read-out: Kbo (affinity of blocker to open state), extracellular TEA, pipette 300 μM Ca2+, pH 8.5, fit OB (1a) 2 params
  Kd: 132 ± 6.9 µM
[6]; cytosolic TEA, 0 Ca2+, fit OB-CB (2') 4 params (zo fixed 0)
  zc: 0.06 ± 0.20 e
[6]; [16]
  zc: 0.05 ± 0.02 e
  zo (z): 0.05 ± 0.02 e
[6]; read-out: Kbc, cytosolic TEA, 0 Ca2+, fit OB-CB (2') zo = zc = 0 e
  Kd: 2360 ± 420 µM
[6]; read-out: Kbc, cytosolic TEA, 0 Ca2+, fit OB-CB (2a) 2 params
  Kd: 2010 ± 290 µM
[6]; read-out: Kbo (Kb), cytosolic TEA, 0 Ca2+, fit OB-CB (2a) 2 params
  Kb: 2010 ± 290 µM
[6]; read-out: Kbo, cytosolic TEA, 0 Ca2+, fit OB (1a) zo = 0 e
  Kd: 330 ± 10 µM
[6]; read-out: Kbo, cytosolic TEA, 0 Ca2+, fit OB-CB (2') zo = zc = 0 e
  Kd: 560 ± 60 µM
sperm
  effects on sperm function: not produced
Mouse Slo3 K+ channels [10]
  block of Slo3: resistant to block
